In ChEMBL document CHEMBL1833959, “Itraconazole side chain analogues: structure-activity relationship studies for inhibition of endothelial cell proliferation, vascular endothelial growth factor receptor 2 (VEGFR2) glycosylation, and hedgehog signaling” (2011):
Calls of active or inactive are those of the source. No cut-off for these calls is given here.

Tests used:
[1] = test system: HUVEC; experiment: Ratio of itraconazole IC50 to compound IC50 for antiangiogenic activity in human HUVEC cells assessed as inhibition of cell proliferation; assay type: functional
[2] = biological target: Vascular endothelial growth factor receptor 2 (Homo sapiens) (UniProt P35968); experiment: Inhibition of VEGFR2 glycosylation in human HUVEC cells at 2 uM after 24 hrs by Western blot analysis; assay type: cell-based
Vascular endothelial growth factor receptor 2 (Homo sapiens), sequence (P35968 whole entry): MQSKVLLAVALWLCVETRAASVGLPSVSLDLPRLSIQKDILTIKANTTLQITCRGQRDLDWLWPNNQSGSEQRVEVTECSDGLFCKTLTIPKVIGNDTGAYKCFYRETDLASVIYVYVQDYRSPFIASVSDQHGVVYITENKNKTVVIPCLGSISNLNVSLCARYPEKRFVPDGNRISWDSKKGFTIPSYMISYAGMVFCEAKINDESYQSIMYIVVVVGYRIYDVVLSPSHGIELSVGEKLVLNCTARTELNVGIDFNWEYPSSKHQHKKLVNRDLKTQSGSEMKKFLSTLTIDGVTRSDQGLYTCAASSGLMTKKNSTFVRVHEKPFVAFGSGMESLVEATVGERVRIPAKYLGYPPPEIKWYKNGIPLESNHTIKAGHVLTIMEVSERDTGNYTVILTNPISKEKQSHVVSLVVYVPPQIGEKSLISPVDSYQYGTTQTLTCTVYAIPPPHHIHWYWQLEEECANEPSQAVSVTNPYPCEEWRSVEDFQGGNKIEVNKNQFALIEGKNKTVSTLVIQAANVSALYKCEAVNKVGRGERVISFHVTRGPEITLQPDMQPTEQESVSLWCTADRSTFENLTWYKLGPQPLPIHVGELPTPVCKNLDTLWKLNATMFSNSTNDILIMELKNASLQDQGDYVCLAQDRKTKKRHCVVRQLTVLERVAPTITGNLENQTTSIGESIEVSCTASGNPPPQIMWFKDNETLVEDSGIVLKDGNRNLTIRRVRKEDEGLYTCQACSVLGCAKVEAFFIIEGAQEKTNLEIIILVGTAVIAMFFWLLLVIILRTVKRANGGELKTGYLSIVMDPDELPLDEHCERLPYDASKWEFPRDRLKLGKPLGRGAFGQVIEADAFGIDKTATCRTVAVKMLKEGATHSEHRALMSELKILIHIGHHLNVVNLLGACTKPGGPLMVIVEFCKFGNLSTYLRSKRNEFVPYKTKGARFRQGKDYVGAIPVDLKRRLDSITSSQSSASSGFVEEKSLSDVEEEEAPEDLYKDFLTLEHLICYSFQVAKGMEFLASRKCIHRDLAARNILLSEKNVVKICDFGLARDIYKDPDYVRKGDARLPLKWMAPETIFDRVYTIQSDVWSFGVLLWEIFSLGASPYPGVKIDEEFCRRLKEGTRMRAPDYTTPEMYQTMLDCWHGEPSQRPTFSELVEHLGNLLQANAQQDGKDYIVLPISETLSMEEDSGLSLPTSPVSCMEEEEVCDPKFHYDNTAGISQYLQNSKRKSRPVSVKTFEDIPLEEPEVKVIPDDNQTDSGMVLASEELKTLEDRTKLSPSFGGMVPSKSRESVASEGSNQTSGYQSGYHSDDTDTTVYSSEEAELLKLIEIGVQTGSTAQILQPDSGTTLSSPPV
Method in brief: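 Pooled HUVEC (passage ≤8, EGM-2) seeded 5 × 10^4 per well, recovered overnight, then given fresh media with analogue added from 200X DMSO stocks; 24 h exposure. Cells lysed in 2X SDS sample buffer (ice 10 min, boiled 10 min), 6% SDS-PAGE, PVDF blot probed with anti-VEGFR2 and HRP anti-rabbit IgG, ECL detection.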

[3] = Inhibition of hedgehog signaling pathway in mouse Ptch+/- p53-/- medulloblastoma cells assessed as inhibition of receptor-mediated Gli1 transcriptional activity at antiproliferative IC90 concentration after 24 hrs by RT-PCR analysis relative to control
[4] = Ratio of itraconazole IC50 to compound IC50 for antiproliferative activity against mouse Ptch+/- p53-/- medulloblastoma cells isolated from allografts in nude Harlan mouse after 96 hrs; assay type: functional, Medulloblastoma cell
Method in brief: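 Ptch−/+;p53−/− MB cells from nude-mouse allografts (ficoll-purified, three neurosphere passages, CD15 confirmed by flow cytometry) disaggregated and seeded in NBMedia with multiple analogue concentrations for 96 h. Cell number read by MTS-type CellTiter 96 AQueous absorbance; IC50 fitted from dose–response curves of mean corrected absorbance normalized to control, expressed relative to itraconazole.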

[5] = test system: HUVEC; experiment: Ratio of itraconazole IC50 to compound […] for antiangiogenic activity in human HUVEC cells assessed as inhibition of cell proliferation; assay type: functional

Row | SMILES | Ratio IC50 [1] | inhibition [2] | fold change (FC) [3] | Ratio IC50 [4] | Ratio [5]
1 | CC/C=C/CCn1ncn(-c2ccc(N3CCN(c4ccc(OC[C@@H]5CO[C@@](Cn6cncn6)(c6ccc(Cl)cc6Cl)O5)cc4)CC3)cc2)c1=O | 1.57 | inactive | < 0.15 | 0.63 | –
2 | O=c1[nH]ncn1-c1ccc(N2CCN(c3ccc(OC[C@@H]4CO[C@@](Cn5cncn5)(c5ccc(Cl)cc5Cl)O4)cc3)CC2)cc1 | 2.78 | inactive | < 0.15 | 0.89 | –
3 | C#CCCCn1ncn(-c2ccc(N3CCN(c4ccc(OC[C@H]5CO[C@](Cn6cncn6)(c6ccc(Cl)cc6Cl)O5)cc4)CC3)cc2)c1=O | 0.14 | inactive | < 0.15 | 0.71 | –
4 | CCCC(C)n1ncn(-c2ccc(N3CCN(c4ccc(OC[C@@H]5CO[C@@](Cn6cncn6)(c6ccc(Cl)cc6Cl)O5)cc4)CC3)cc2)c1=O (mixture of isomers) | 0.75 | Active | < 0.15 | 0.38 | –
5 | CC[C@@H](C)n1ncn(-c2ccc(N3CCN(c4ccc(OC[C@H]5CO[C@](Cn6cncn6)(c6ccc(Cl)cc6Cl)O5)cc4)CC3)cc2)c1=O | 2.5 | Active | – | 1.7 | –
6 | CC[C@@H](C)n1ncn(-c2ccc(N3CCN(c4ccc(OC[C@@H]5CO[C@@](Cn6cncn6)(c6ccc(Cl)cc6Cl)O5)cc4)CC3)cc2)c1=O | 1.1 | Active | – | 1.4 | –
7 | O=c1n(-c2ccc(N3CCN(c4ccc(OC[C@@H]5CO[C@@](Cn6cncn6)(c6ccc(Cl)cc6Cl)O5)cc4)CC3)cc2)cnn1CCCCCCc1ccccc1 | – | inactive | < 0.15 | 0.69 | 1.45
8 | CCCn1ncn(-c2ccc(N3CCN(c4ccc(OC[C@@H]5CO[C@@](Cn6cncn6)(c6ccc(Cl)cc6Cl)O5)cc4)CC3)cc2)c1=O | 1.06 | Active | < 0.15 | 1.01 | –
9 | CC[C@H](C)n1ncn(-c2ccc(N3CCN(c4ccc(OC[C@@H]5CO[C@](Cn6cncn6)(c6ccc(Cl)cc6Cl)O5)cc4)CC3)cc2)c1=O | 3.2 | Active | – | 1.5 | –
10 | CC(C)n1ncn(-c2ccc(N3CCN(c4ccc(OC[C@@H]5CO[C@@](Cn6cncn6)(c6ccc(Cl)cc6Cl)O5)cc4)CC3)cc2)c1=O | 2.18 | inactive | > 0.45 | 1.06 | –
11 | CC[C@H](C)n1ncn(-c2ccc(N3CCN(c4ccc(OC[C@H]5CO[C@](Cn6cncn6)(c6ccc(Cl)cc6Cl)O5)cc4)CC3)cc2)c1=O | 1.6 | Active | – | 1.3 | –
12 | CC[C@@H](C)n1ncn(-c2ccc(N3CCN(c4ccc(OC[C@H]5CO[C@@](Cn6cncn6)(c6ccc(Cl)cc6Cl)O5)cc4)CC3)cc2)c1=O | 3.9 | inactive | – | 1.7 | –
13 | CC(C)Cn1ncn(-c2ccc(N3CCN(c4ccc(OC[C@@H]5CO[C@@](Cn6cncn6)(c6ccc(Cl)cc6Cl)O5)cc4)CC3)cc2)c1=O | 1.32 | Active | > 0.45 | 0.86 | –
14 | CC1(CCCCCCCn2ncn(-c3ccc(N4CCN(c5ccc(OC[C@@H]6CO[C@@](Cn7cncn7)(c7ccc(Cl)cc7Cl)O6)cc5)CC4)cc3)c2=O)N=N1 | – | inactive | > 0.45 | 1.18 | 1.1
15 | [N-]=[N+]=NCCCCCCn1ncn(-c2ccc(N3CCN(c4ccc(OC[C@@H]5CO[C@@](Cn6cncn6)(c6ccc(Cl)cc6Cl)O5)cc4)CC3)cc2)c1=O | 0.3 | Active | 0.16 | 0.7 | –
16 | CC[C@H](C)n1ncn(-c2ccc(N3CCN(c4ccc(OC[C@@H]5CO[C@@](Cn6cncn6)(c6ccc(Cl)cc6Cl)O5)cc4)CC3)cc2)c1=O | 0.8 | Active | – | 1.3 | –
17 | CC[C@@H](C)n1ncn(-c2ccc(N3CCN(c4ccc(OC[C@@H]5CO[C@](Cn6cncn6)(c6ccc(Cl)cc6Cl)O5)cc4)CC3)cc2)c1=O | 3.7 | inactive | – | 2.3 | –

Row | SMILES | Ratio IC50 [1] | inhibition [2] | fold change (FC) [3] | Ratio IC50 [4] | Ratio [5]
18 | CC1(CCn2ncn(-c3ccc(N4CCN(c5ccc(OC[C@@H]6CO[C@@](Cn7cncn7)(c7ccc(Cl)cc7Cl)O6)cc5)CC4)cc3)c2=O)N=N1 | >13.8 | Active | 0.16 | 1.32 | –
19 | O=c1n(-c2ccc(N3CCN(c4ccc(OC[C@@H]5CO[C@@](Cn6cncn6)(c6ccc(Cl)cc6Cl)O5)cc4)CC3)cc2)cnn1CC1CCCC1 | 0.5 | Active | 0.16 | 0.5 | –
20 | CC/C=C\CCn1ncn(-c2ccc(N3CCN(c4ccc(OC[C@@H]5CO[C@@](Cn6cncn6)(c6ccc(Cl)cc6Cl)O5)cc4)CC3)cc2)c1=O | 0.73 | inactive | < 0.15 | 0.94 | –
21 | CCC(CC)n1ncn(-c2ccc(N3CCN(c4ccc(OC[C@@H]5CO[C@@](Cn6cncn6)(c6ccc(Cl)cc6Cl)O5)cc4)CC3)cc2)c1=O | 1.1 | Active | < 0.15 | 0.54 | –
22 | CCCCn1ncn(-c2ccc(N3CCN(c4ccc(OC[C@@H]5CO[C@@](Cn6cncn6)(c6ccc(Cl)cc6Cl)O5)cc4)CC3)cc2)c1=O | 2.1 | inactive | > 0.45 | 0.7 | –
23 | O=C(c1ccccc1)c1ccc(OCCCCCCn2ncn(-c3ccc(N4CCN(c5ccc(OC[C@@H]6CO[C@@](Cn7cncn7)(c7ccc(Cl)cc7Cl)O6)cc5)CC4)cc3)c2=O)cc1 | >69.9 | inactive | > 0.45 | 0.8 | –
24 | N#CCCCCCn1ncn(-c2ccc(N3CCN(c4ccc(OC[C@@H]5CO[C@@](Cn6cncn6)(c6ccc(Cl)cc6Cl)O5)cc4)CC3)cc2)c1=O | 0.18 | Active | 0.16 | 0.84 | –
25 | CCC#CCCn1ncn(-c2ccc(N3CCN(c4ccc(OC[C@@H]5CO[C@@](Cn6cncn6)(c6ccc(Cl)cc6Cl)O5)cc4)CC3)cc2)c1=O | 1.09 | inactive | < 0.15 | 1.07 | –
26 | CC[C@H](C)n1ncn(-c2ccc(N3CCN(c4ccc(OC[C@H]5CO[C@@](Cn6cncn6)(c6ccc(Cl)cc6Cl)O5)cc4)CC3)cc2)c1=O | 3.1 | Active | – | 2.1 | –
27 | CC(C)CCn1ncn(-c2ccc(N3CCN(c4ccc(OC[C@@H]5CO[C@@](Cn6cncn6)(c6ccc(Cl)cc6Cl)O5)cc4)CC3)cc2)c1=O | 1.42 | Active | < 0.15 | 0.41 | –
28 | CCC(C)n1ncn(-c2ccc(N3CCN(c4ccc(OCC5COC(Cn6cncn6)(c6ccc(Cl)cc6Cl)O5)cc4)CC3)cc2)c1=O (stereo not drawn) [ITRACONAZOLE] | 1 | Active | < 0.15 | 1 | –
29 | CCCCCCCCn1ncn(-c2ccc(N3CCN(c4ccc(OC[C@@H]5CO[C@@](Cn6cncn6)(c6ccc(Cl)cc6Cl)O5)cc4)CC3)cc2)c1=O | – | inactive | < 0.15 | 0.67 | 2.24
30 | CCC1(Cn2ncn(-c3ccc(N4CCN(c5ccc(OC[C@@H]6CO[C@@](Cn7cncn7)(c7ccc(Cl)cc7Cl)O6)cc5)CC4)cc3)c2=O)COC1 | 0.77 | Active | 0.16 | 0.74 | –
31 | O=c1n(-c2ccc(N3CCN(c4ccc(OC[C@@H]5CO[C@@](Cn6cncn6)(c6ccc(Cl)cc6Cl)O5)cc4)CC3)cc2)cnn1C1CCCCC1 | 0.44 | Active | > 0.45 | 0.37 | –
32 | CCn1ncn(-c2ccc(N3CCN(c4ccc(OC[C@@H]5CO[C@@](Cn6cncn6)(c6ccc(Cl)cc6Cl)O5)cc4)CC3)cc2)c1=O | 2.94 | inactive | > 0.45 | 1.62 | –
33 | Cn1ncn(-c2ccc(N3CCN(c4ccc(OC[C@@H]5CO[C@@](Cn6cncn6)(c6ccc(Cl)cc6Cl)O5)cc4)CC3)cc2)c1=O | 4 | inactive | > 0.45 | 2.71 | –
34 | CCCCCn1ncn(-c2ccc(N3CCN(c4ccc(OC[C@@H]5CO[C@@](Cn6cncn6)(c6ccc(Cl)cc6Cl)O5)cc4)CC3)cc2)c1=O | 1.09 | inactive | < 0.15 | 0.66 | –
